The values below come from article PMC5394958 (Haematologica, 2016).

The subject of data set [1] is chronic myeloid leukemia. Particulars: CP-CML patients; cited from earlier work.
In a further data set the test system is T315I BCR-ABL1 mutation. Particulars: cited from earlier work.
Data set [2] relates to TIE2. Briefly: Plasma angiopoietin 2. The format is in vivo, human. Particulars: Day 22 compared to baseline.
A short description of data set [3]: Human plasma protein binding. The format is in vitro ADME.
The nature of data set [4]: Plasma pharmacokinetics after multiple oral doses. The format is in vivo, human. To be noted: for Tmax: median Tmax.
The test system of a further data set is TRKA. To be noted: cited from earlier work.
For the next data set, the system named is c-ABL1. Particulars: cited from earlier work.
The test system of data set [5] is TIE2. To be noted: cited from earlier work.
The test system of data set [6] is BCR-ABL1 or FLT3. The data set is described as follows: Ex vivo incubation of patient whole blood, phosphorylation of CRKL or FLT3. In kind it is cell-based. Particulars: Homo sapiens, read-out: IC50 for inhibition of phosphorylation. In a few lines: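 Predose screening whole blood from TKI-resistant CML or AML patients was incubated with test compound ex vivo. Mononuclear cells were then fixed and permeabilized. Phosphorylation of CRKL or FLT3 was measured, with pCRKL read by flow cytometry. IC50 for inhibition of phosphorylation was determined per evaluable sample.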

The subject of another data set is BCR-ABL1 T315I. To be noted: cited from earlier work.
Data set [7] can be described thus: Phase 1 safety: adverse events. The format is in vivo, human. In a few lines:
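First-in-human, multicenter, single-arm oral study in 57 patients, given daily in 28-day cycles. Powder-in-capsule doses escalated from 57 mg QD to 1200 mg QD over 11 cohorts, doubling between the initial single-patient cohorts. Titration was accelerated 3+3, switching to standard 3+3 at grade ≥2 AEs. Tablet cohorts followed, up to 200 mg BID. AEs were graded by NCI CTC v3.0, and DLTs were assessed in cycle 1.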

The format of data set [8] is in vivo, human.
The test system of a further data set is TRKB. To be noted: cited from earlier work.
The subject of data set [9] is chronic myeloid leukemia. Briefly: Clinical response in CML patients. The format is in vivo, human.
The next data set relates to acute myeloid leukemia. The data set is described as follows: Clinical response in AML patients. The format is in vivo, human. Particulars: 5 patients with AML. In a few lines:
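Relapsed or refractory AML patients (ECOG ≤1) received oral drug daily in continuous 28-day cycles. Powder-in-capsule dosing ran from 57 mg QD up to 1200 mg QD, and tablets from 100 mg. Intra-patient dose escalation was allowed. Disease response was assessed locally every 3 cycles by standard criteria.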

Data set [10] has as its system BCR-ABL1 or FLT3. The data set is described as follows: Pharmacodynamics in dosed patients: pCRKL / pSTAT5 in blood cells. In kind it is in vivo, human. Particulars: of 45 patients with evaluable samples.

Several values for one entry are separate records, joined by “and”; a condition that tells them apart may be missing. Equal entries are not always repeated. Where two headings read alike, the source gives them in different places.

On to `COC(=O)C[C@](O)(CCCC(C)(C)O)C(=O)O[C@@H]1C(OC)=C[C@]23CCCN2CCc2cc4c(cc2[C@H]13)OCO4` [omacetaxine mepesuccinate], for which the cytogenetic responses in the data set on chronic myeloid leukemia [1] was ~ 20%.
For the molecule `Cc1ccc(C(=O)Nc2ccc(CN3CCN(C)CC3)c(C(F)(F)F)c2)cc1C#Cc1cnc2cccnn12` [ponatinib], in the data set with T315I BCR-ABL1 mutation, the “effectiveness against the T315I mutation” value was “effective”.
As to `CNC(=O)c1cc(Oc2ccc(NC(=O)Nc3cc(C(C)(C)C)nn3-c3ccc4ncccc4c3)c(F)c2)ccn1` [rebastinib], in the data set with TIE2 [2], the “patient samples with ANG2 increases” value is recorded as 19/20. Further, the fraction unbound in data set [3] is 0.0035. The “free drug in circulation” value in [4] (at 200 ng/mL, based on plasma protein binding) is recorded as ~ 1.3 nM. Besides, in [4] (human, plasma, oral), the “Bioavailability, formulated tablets compared to unformulated capsules” value is recorded as 3- to 4 fold; the “Exposure, tablets compared to PIC” value is reported as “approximately 3 fold”; the half-life lay within 12 to 15 h; the “initial distribution phase from Tmax” value is 6–8 hours postdose. Also, the “trough concentrations as % of Cmax” value in data set [4] (human, plasma, oral) was 10–20%. For the same molecule, the time of peak concentration (Tmax) in data set [4] (human, plasma, oral, PIC) stood at 2 h. Moreover, the time to peak (Tmax) in data set [4] (human, plasma, oral, tablets) lay within 1 to 1.5 h. Also, the Average plasma levels in data set [4] (~1–4 hours postdose, 150 mg BID) was 200 ng/mL and 360 nM. Also, the IC50 in the data set with TRKA was 0.17 nM. Further, in the data set on c-ABL1, the IC50 was 0.7 nM. Further, the IC50 in the data set with TIE2 [5] is 0.058 nM. Moreover, the IC50 with BCR-ABL1 or FLT3 [6] was under 200 nM. Besides, the “efficacy in mouse model” value with BCR-ABL1 T315I is recorded as “effective”. The “patients with DLT in first cycle” value in data set [7] (200 mg BID tablet) was determined as 2 n. Moreover, the “patients with DLT in first cycle” value in data set [7] (1200 mg QD PIC) is 1 n. In data set [7] (N=57), the SAE muscular weakness stood at 4 patients; the “patients with AEs suggestive of nervous system disorders, any grade” value is recorded as 33%; the “patients with Grade 3 or 4 AE” value is listed as 34 patients; the “patients with SAEs related to study treatment” value is 18 patients. For the same molecule, in data set [7] (N=57), the “patients with musculoskeletal disorders of all grades” value is reported as 22 patients, the “patients with serious adverse events (SAEs)” value was 34 patients and the “patients with visual abnormalities” value is on record as 19 patients. For the same molecule, the “treatment-related SAE” value in [7] (dose levels below 300 mg BID (PIC) and 100 mg QD (tablet)) is listed as “No treatment-related SAE”. Besides, in data set [7] (in vivo), the “CML patients with AEs suggestive of potential ≥Grade 3 cardiomyopathy” value turned out to be 4 patients; the Dose-limiting toxicities entry was “dysarthria, muscle weakness, and peripheral neuropathy”; the “patients discontinued due to musculoskeletal disorders” value was 2 patients; the “patients with at least one AE of any grade” value was 57 (100%) patients (%). The deaths deemed related result in data set [7] (n=8 deaths) is “none”. Further, the “patients with visual abnormalities first reported during Cycle 1” value in data set [7] (of 19) is listed as 10 patients. Further, in data set [7] (of 22), the “patients with Grade 3 musculoskeletal events” value was 13 patients and the “patients with musculoskeletal disorders during Cycle 1” value is reported as 14 patients. In addition, the “patients with Grade 3 AESI possibly or probably related” value in data set [7] (of 27 additional patients at 150 mg BID) turned out to be 18 patients. Further, the “maximum tolerated dose (MTD)” value in data set [7] (tablets, twice daily (BID)) turned out to be 150 mg. Further, the “patients with nervous system disorders” value in data set [8] (high Cmax subgroup) was 13 patients. Besides, in [8] (low Cmax subgroup), the “patients with nervous system disorders” value stood at 7 patients. For the same molecule, the “patients with nervous system disorders” value in [8] (middle Cmax subgroup) was 5 patients. Further, the IC50 in the data set with TRKB was 0.42 nM. Moreover, in the data set on chronic myeloid leukemia [9] (T315I), the “patients with complete cytogenetic response” value is 1 patients, the “patients with complete hematologic response” value turned out to be 4 patients, the “patients with major molecular response” value is given as 2 patients and the “patients with minor cytogenetic response” value worked out at 3 patients. Moreover, in the data set on chronic myeloid leukemia [9] (T315I), the “patients with minor hematologic response” value came to 0 patients, the “patients with partial cytogenetic response” value stood at 1 patients and the “patients with partial hematologic response” value was 3 patients. Further, in the data set on chronic myeloid leukemia [9] (fifty evaluable), the “patients with complete hematologic response” value is reported as 8 patients, the “patients with minor hematologic response” value was found to be 3 patients and the “patients with partial hematologic response” value is reported as 4 patients. Also, the “overall cytogenetic response rate of CML patients” value in the data set on chronic myeloid leukemia [9] (human, in vivo) was found to be 21%. Also, in the data set on chronic myeloid leukemia [9] (in 40 evaluable CML patients), the complete hematologic responses entry is reported as “Eight”. Also, in the data set on chronic myeloid leukemia [9] (of 37 evaluable), the “patients with complete cytogenetic response” value is 2 patients, the “patients with cytogenetic response” value worked out at 8 patients, the “patients with minor cytogenetic response” value is 4 patients and the “patients with partial cytogenetic response” value was determined as 2 patients. In addition, the “patients with molecular response (major molecular response)” value in the data set on chronic myeloid leukemia [9] (of 40 evaluable) is “Four”. Besides, in the data set with acute myeloid leukemia, the “AML patients with a response” value is “None”. Further, the “patients with significant (>50%) inhibition of phosphorylation of CRKL and/or STAT5” value in the data set on BCR-ABL1 or FLT3 [10] was 20 patients.
Regarding `COc1cc(Nc2c(C#N)cnc3cc(OCCCN4CCN(C)CC4)c(OC)cc23)c(Cl)cc1Cl` [bosutinib], the “effectiveness against the T315I BCR-ABL1 mutation” value with T315I BCR-ABL1 mutation was “not effective”.
Take `Cc1cn(-c2cc(NC(=O)c3ccc(C)c(Nc4nccc(-c5cccnc5)n4)c3)cc(C(F)(F)F)c2)cn1` [nilotinib]: the “effectiveness against the T315I BCR-ABL1 mutation” value in the data set with T315I BCR-ABL1 mutation was “not effective”.

A word on the fraction unbound: it is free concentration divided by total concentration. As usually defined, the half-life is the time needed for the level to fall by half in the phase considered. Read a high half-life as slow decline. The term Tmax denotes the time from dosing to the highest level. A word on the IC50: it is the concentration at which inhibition is half-maximal.
